Laboratory results: ChEMBL document CHEMBL1134666, “Design, synthesis, and biological evaluation of novel nucleoside and nucleotide analogues as agents against DNA viruses and/or retroviruses” (J Med Chem, 2001)
One block for each molecule: values may come before it.

Key:
[1] = Maximum velocity constant of the rate of phosphorylation was determined against PRPP synthetase
[2] = molecular target: T1, Adenosine deaminase (Bos taurus) (UniProt P56658); experiment: Maximum velocity constant of the rate of deamination was determined against adenosine deaminase
T1 sequence (whole entry): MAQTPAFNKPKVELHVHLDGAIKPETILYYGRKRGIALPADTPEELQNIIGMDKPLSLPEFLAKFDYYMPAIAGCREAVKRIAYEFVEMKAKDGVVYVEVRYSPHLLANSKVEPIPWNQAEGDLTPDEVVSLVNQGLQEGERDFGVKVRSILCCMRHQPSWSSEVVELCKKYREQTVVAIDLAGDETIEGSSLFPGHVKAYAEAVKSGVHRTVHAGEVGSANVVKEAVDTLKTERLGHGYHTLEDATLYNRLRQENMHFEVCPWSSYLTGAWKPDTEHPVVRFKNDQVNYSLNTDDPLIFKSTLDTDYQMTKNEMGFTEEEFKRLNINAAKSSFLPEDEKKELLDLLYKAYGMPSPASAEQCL
In short: (§1)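 Calf mucosal adenosine deaminase in buffer solution. Reaction velocity measured as µmol/min per mg enzyme across substrate concentrations.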

[3] = system: Vero; experiment: Michaelis rate constant is determined by the Lineweaver and Burk method against Vero cell thymidine kinase; type: functional, cell-based; settings: Chlorocebus sabaeus
[4] = Maximum velocity constant of the rate of phosphorylation was determined against PRPP synthetase
In short: (§2)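 PRPP synthetase (0.04 unit) in 10.0 mM potassium phosphate pH 8.0 with 5.0 mM MgCl2, 2.5 mM PRPP and substrate. Reaction linear; stopped with MeOH after 4 h. Diphosphate products quantified by anion-exchange HPLC.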

[5] = Michaelis rate constant is determined by the Lineweaver and Burk method against PRPP synthetase
In short: as §2

[6] = system: Thymidine kinase (Herpes simplex virus 1); experiment: Maximum velocity constant of the rate of phosphorylation was determined in the presence of HSV thymidine kinase
[7] = molecular target: T1, Adenosine deaminase (Bos taurus); experiment: Maximum velocity constant against adenosine deaminase
In short: as §1

[8] = system: Thymidine kinase (Herpes simplex virus 1); experiment: Maximum velocity constant of the rate of phosphorylation was determined against HSV thymidine kinase

SMILES: Nc1ncnc2ncn(CCOCP(=O)(O)O)c12
Relative Vmax [1]: 0.013

SMILES: Nc1ncnc2ncn(COCCO)c12
Relative Vmax [2]: 1.5
Km [3]: > 3 µM

Relative Vmax [4]: 14
Km [5]: 240 µM
SMILES: Nc1ncnc2c1ncn2[C@@H]1O[C@H](COP(=O)(O)O)[C@@H](O)[C@H]1O

Relative Vmax [6]: < 3
Relative Vmax [7]: 1.5
SMILES: Nc1ncnc2c1ncn2COCCO
Km [3]: > 3 µM

Relative Vmax [8]: 28
SMILES: Nc1nc(O)c2c(ncn2COCCO)n1

Relative Vmax [2]: 1
SMILES: Nc1ncnc2c1ncn2[C@@H]1O[C@H](CO)[C@@H](O)[C@@H]1O
Km [3]: 2.2 µM
